Compound activity: PubChem, The Scripps Research Institute Molecular Screening Center
The list is not random: actives were taken first. Their share in the collection is about 4.5%.
OX1R antag-1 – blocks the human orexin 1 receptor; 330,000 tested, 0.43% active; AID 434989; O43613; inhibition, % at 5 µM; CHO/OX1R cells, Fluo-8 calcium fluorescence, orexin A;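 active = inhibition above its plate's threshold, mean inhibition of all tested compounds on the plate plus 3 SD, cut at about 37% in these data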;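 note: 0% = orexin A challenge wells and 100% = SB-334867-A antagonist wells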
OX1R antag-2 – antagonists of human orexin 1 receptor (OX1R) | OX1R-expressing cells, FRET antagonist read-out | O43613 | 330,000 tested, 1.8% active | inhibition, % at 6.6 µM | AID 485270; in the data active = inhibition mostly above about 38%, no sharp cut-off; inactive = mostly below about 40%;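 note: 0% = agonist challenge alone and 100% = reference antagonist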
TAAR1 antag – human TAAR1 antagonism | AID 624466 | inhibition, % at 3 µM | CHO RD-HGA16 TAAR1, Fluo-8 calcium fluorescence, antagonist | 360,000 tested, 1.5% active;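 active = inhibition above a per-plate cutoff, the mean inhibition of test compounds on that plate plus 3 SD, cut at about 49% in these data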;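 note: 0% = DMSO plus EC80 beta-PEA response and 100% = DMSO alone without agonist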
Target sequence (Q96RJ0 whole entry, looked up): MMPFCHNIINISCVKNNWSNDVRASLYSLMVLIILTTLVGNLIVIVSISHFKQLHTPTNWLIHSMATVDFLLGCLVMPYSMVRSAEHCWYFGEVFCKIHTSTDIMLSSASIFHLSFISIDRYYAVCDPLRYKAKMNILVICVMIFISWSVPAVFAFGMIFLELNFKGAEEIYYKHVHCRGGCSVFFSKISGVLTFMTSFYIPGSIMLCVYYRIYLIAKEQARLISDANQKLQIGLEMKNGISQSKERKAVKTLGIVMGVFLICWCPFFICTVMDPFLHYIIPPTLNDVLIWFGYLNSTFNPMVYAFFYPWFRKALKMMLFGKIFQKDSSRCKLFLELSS
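Material: RD-HGA16 CHO cells with stable hTAAR1 and Gα16; Dosing: single nominal final test compound concentration of 3 µM; Schedule: seeding 17-24 h prior, 75-min 37 °C, 30-min RT dye loading; Detection: kinetic Fluo-8 calcium fluorescence measurement; Measure: % inhibition from peak post-agonist over basal fluorescence ratio; Benchmarks: vehicle and agonist controls.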
TAAR1 agonist – agonists of human TAAR1; activation, % at 3 µM; 360,000 tested, 0.99% active; Q96RJ0; AID 624467; CHO RD-HGA16 TAAR1, Fluo-8 calcium fluorescence; vehicle wells 0%, saturating PEA agonist 100%;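 active = activation above the mean activation of all test compounds in the run plus 3 SD, cut at about 38% in these data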
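Repeats: no replicates (n 1) | Material: CHO-derived RD-HGA16 cells with stable Gα16 and human TAAR1 | Technique: Kinetic Fluo-8 calcium fluorescence | Schedule: 17-24 h seeding, 75 min 37 °C dye, 30 min RT | Evaluation: % activation from peak over basal fluorescence ratio, DMSO-to-PEA scaled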
CHO parental Ca – counter-screen for OX1R antagonists: effect in parental CHO cells; parental CHO-K1, ATP-induced calcium, Fluo-8 fluorescence; inhibition, % at 5.6 µM; 330,000 tested, 0.63% active;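 active = inhibition above that plate's mean sample inhibition plus 3 SD, cut at about 26% in these data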;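 note: 0% = ATP-challenged DMSO wells and 100% = DMSO wells without ATP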
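Assay system – parental CHO cells · Reagent – ATP stimulus · Detection – intracellular calcium via Fluo-8 no-wash fluorescent dye · Evaluation – percent inhibition of ATP-evoked calcium rise, normalized to controls · Controls – ATP wells versus no-ATP DMSO wells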
GPR7 antagonist – blocks human GPR7 receptor signaling; P48145; GPR7-expressing cells, fluorescence antagonist assay; inhibition, % at 4.4 µM; 290,000 tested, 1.1% active; in the data active = inhibition above about 16%, passing the limit was not always enough;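 note: cells stimulated with the agonist NPW; 0% = agonist with vehicle and 100% = vehicle without agonist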
Target sequence (P48145 whole entry, looked up): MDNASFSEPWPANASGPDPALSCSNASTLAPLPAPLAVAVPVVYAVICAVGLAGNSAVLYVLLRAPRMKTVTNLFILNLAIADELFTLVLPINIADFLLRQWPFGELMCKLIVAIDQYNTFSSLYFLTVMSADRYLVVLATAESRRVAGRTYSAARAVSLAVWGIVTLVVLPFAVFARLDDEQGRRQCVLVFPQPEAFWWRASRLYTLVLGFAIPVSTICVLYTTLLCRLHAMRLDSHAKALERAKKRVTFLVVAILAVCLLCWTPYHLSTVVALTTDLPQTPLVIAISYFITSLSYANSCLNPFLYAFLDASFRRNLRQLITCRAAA
GPR7 antag cf – confirmation of human GPR7 antagonists. GPR7-expressing cells, calcium fluorescence antagonist mode. inhibition, % at 4.4 µM. 2,400 tested, 52% active. shares compounds with GPR7 antagonist. AID 1952; in the data active = inhibition above about 24%;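 note: stimulated with the GPR7 agonist NPW; 0% = agonist plus vehicle and 100% = vehicle alone without agonist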
MCHR1 antagonist – antagonizes human MCHR1, a GPR7 antagonist counter-screen; shares compounds with GPR7 antagonist; MCHR1-expressing cells, fluorescence antagonist assay; inhibition, % at 4.4 µM; 2,400 tested, 62% active; in the data active = inhibition above about 22%;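 note: 0% = vehicle with agonist and 100% = vehicle without agonist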
Starred values were filed as active, the others as inactive; x = no result given; ! = not confirmed by another sample.

SMILES	OX1R antag-1	OX1R antag-2	TAAR1 antag	TAAR1 agonist	CHO parental Ca	GPR7 antagonist	GPR7 antag cf	MCHR1 antagonist
Cc1cccc2cc(CN(CCCN(C)C)C(=S)NCCc3ccccc3)c(=O)[nH]c12	-24.7	7.6	15.6	29.1	-13.2	30.6*	48.7*	30.4*
Cc1cccn2c(CN[C@@H]3CCCC[C@H]3c3ccccc3)c(C(=O)N3CCOCC3)nc12	-58.0	27.9	30.6	8.2	-21.3	28.9*	19.4	25.3*
Cc1cc(C(=O)CSc2nnc(N)s2)c(C)n1CCc1ccc(F)cc1	-24.0	13.2	-6.6	21.8	-19.1	-5.7	x	x
CC(C)(C)Nc1c(C2CCNCC2)nc2c(OCc3ccccc3)cccn12	x	x	-7.6	0.8	x	x	x	x
CC1CC(C)(C)CC2(C1)NC(=O)N(CC(=O)Nc1cc(C(F)(F)F)ccc1N1CCCCC1)C2=O (configuration not stated)	x	x	-19.6	-0.6	x	x	x	x
O=C(O)[C@H]1CCCC[C@H]1C(=O)Nc1ccc(S(=O)(=O)N2CCCCC2)cc1	-6.6	18.2	-3.3	0.0	8.0	22.9*	-17.4	-4.9
Cc1noc(NS(=O)(=O)c2ccc(NS(=O)(=O)c3ccc(Cl)cc3)cc2)c1C	-1.8	4.5	-10.6	3.8	-6.0	x	x	x
O=C(Nc1ccc(C(F)(F)F)cc1)C1CCN(S(=O)(=O)c2ccc(N3CCCC3=O)cc2)CC1	-9.9	4.4	0.5	6.5	-6.8	22.7*	23.4	48.6*
Cc1ccc(NC(=O)c2noc3c2CCc2ccccc2-3)cc1	-23.4	21.7	20.1	11.6	-8.3	-11.5	x	x
CC1CCC(C(C)C)C(OC(=O)Cn2c(-c3ccccc3)[n+](C)c3ccccc32)C1 (configuration not stated)	25.2	6.6	29.4	8.0	41.9*!	86.3*	91.8*	82.6*
COc1ccc(CCNC(=O)COC(=O)c2ccc(Br)o2)cc1OC	-12.5	13.8	2.1	12.8	-10.3	29.2*	-14.1	15.7
CCCCc1ccc(-c2ccc(Br)cc2)nc1	4.9	3.8	-11.3	-1.2	-3.3	29.8*	-16.6	0.4
Cc1cc2c(c(=O)o1)[C@@]1(C(=O)N(c3ccccc3)c3ccccc31)C1=C(CCCC1=O)O2	x	x	8.9	0.2	x	x	x	x
CC(C)N(C(C)C)S(=O)(=O)c1ccc(N2CCc3ccccc3C2)nc1	-7.6	22.4	1.4	4.7	-24.9	21.1*	15.7	63.2*
CC(=O)NCCNc1nc(NCc2cccs2)nc2ccsc12	x	x	23.1	33.8	x	x	x	x
COC(=O)[C@]1(Cc2ccccc2)N[C@H](c2ccc(-c3ccc4c(c3)OCO4)cc2)[C@@H]2C(=O)N(C)C(=O)[C@@H]21	-10.8	17.9	0.8	3.7	-7.2	x	x	x
COc1ccc(Nc2ccc(Nc3ccc(OC)cc3)nn2)cc1	11.6	15.3	38.6	11.6	-10.8	92.0*	84.6*	88.8*
C=CCN=C1NC(CCc2ccccc2)C(C(=O)OC)=C(C)N1Cc1cccc(C(F)(F)F)c1 (configuration not stated)	x	x	33.0	25.3	x	x	x	x
O=c1[nH]c(C2CCN(S(=O)(=O)c3ccccc3)CC2)nc2c1nnn2Cc1cccc(Cl)c1	-15.3	-0.7	-12.5	4.9	-10.0	25.5*	7.5	-7.9
COC(=O)c1cc2c(c3c4ccccc4n(S(=O)(=O)c4ccccc4)c13)C(=O)N(C)C2	x	x	-28.1	-0.3	x	x	x	x
COC(=O)CNC(c1ccccc1)c1cc(C)ccc1NC(=O)CNC(=O)OCc1ccccc1 (configuration not stated)	-32.5	30.0	4.8	-0.6	-27.1	39.0*	29.1*	17.9
COc1ccc(CCNC(=O)c2ccc(Cl)cc2Cl)cc1OC	-22.6	23.6	7.8	1.7	-16.9	-9.8	x	x
CC(C)c1cccc(C(C)C)c1NC(=O)CNCc1ccccc1F	-20.2	20.6	-1.7	0.5	-21.1	21.9*	29.8*	32.5*
O=c1cc(N2CCOCC2)[nH]c(=O)n1-c1ccc(Br)cc1	-10.0	8.1	10.8	0.5	0.9	24.7*	-12.1	8.1
Cc1ccc([N+](=O)[O-])cc1N=C1C(=O)Nc2ccccc21	-24.4	16.7	-21.9	0.9	-2.4	9.6	x	x
SMILES	OX1R antag-1	OX1R antag-2	TAAR1 antag	TAAR1 agonist	CHO parental Ca	GPR7 antagonist	GPR7 antag cf	MCHR1 antagonist
O=C(O)COn1c(-c2ccccc2)nc2ccc([N+](=O)[O-])cc21	-20.4	44.0	-11.7	2.8	-12.8	30.9*	1.5	15.9
CCC1(C)CC2(CCCN(CCC(O)(c3ccccc3)c3ccccc3)C2)CCO1 (configuration not stated)	-33.0	10.4	-25.0	-1.9	-20.9	26.2*	16.3	16.2
Nn1c(SCc2nc3ccccc3[nH]2)nnc1C1CCCCC1	-27.3	8.0	9.6	5.6	-15.9	21.6*	13.3	-2.7
CCOC(=O)c1c(C)[nH]c(C(=O)COC(=O)CN2C(=O)C3CCCCC3C2=O)c1C (configuration not stated)	-26.9	17.8	8.5	12.1	-12.1	7.0	x	x
CC1=CC2C3C(=O)N(c4ccccc4)C(=O)C3C1C(=O)C2(O)C(C)C (configuration not stated)	x	x	-22.3	1.5	x	x	x	x
COc1ccc(OC(=O)c2cc3cc(Cl)ccc3oc2=O)cc1	-9.7	3.2	3.5	0.9	-4.5	45.9*	-8.8	-2.2
Cc1cc(C(=O)N2CCC(Cc3ccccc3)CC2)c(C)o1	5.0	6.2	2.8	0.5	-6.7	27.7*	26.9*	32.6*
Clc1ccc2c(c1)C(N1CCNCC1)Cc1ccccc1S2 (configuration not stated)	-14.6	-2.1	x	x	-0.7	28.4*	53.4*	64.5*
O=C(NC(NC(=S)Nc1ccccc1)C(Cl)(Cl)Cl)c1cccc(Cl)c1 (configuration not stated)	36.7	39.2	33.6	11.9	-0.9	33.6*	47.0*	54.3*
O=C(NCCC1=CCCCC1)c1ccc(Cl)c(S(=O)(=O)N2CCCCC2)c1	-7.2	-7.1	13.2	10.4	7.0	49.6*	44.0*	50.2*
CCCN(CC(=O)Nc1ccccc1C)C(=O)c1cccc(S(=O)(=O)N2CCc3ccccc3C2)c1	-2.7	11.7	59.2*	5.5	5.5	30.5*	27.9*	55.0*
COCCCN1CCN(C2Cc3ccccc3Sc3ccc(Cl)cc32)CC1 (configuration not stated)	1.9	5.1	6.5	11.2	-15.3	24.2*	22.5	34.0*
CC(C)Oc1cc(F)ccc1-c1cc(C(=O)NCCc2ccncc2)[nH]n1	x	x	9.2	1.6	x	x	x	x
